An excerpt weighted towards active compounds, which were near 3.5% of everything screened.
MrgX1 agonist = agonists of human MrgX1 receptor; Q96LB2; MrgX1-HEK293 cells, Fluo-4 calcium fluorescence, agonist mode; stronger effect = higher value; B-score at 10 µM; hit rate 0.44% among 310,000; AID 588627;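 active = calcium response B-score plate-corrected fluorescence ratio at least 3 library SD, with starting fluorescence B-score inside 5 SD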
Target sequence (Q96LB2 whole entry, looked up): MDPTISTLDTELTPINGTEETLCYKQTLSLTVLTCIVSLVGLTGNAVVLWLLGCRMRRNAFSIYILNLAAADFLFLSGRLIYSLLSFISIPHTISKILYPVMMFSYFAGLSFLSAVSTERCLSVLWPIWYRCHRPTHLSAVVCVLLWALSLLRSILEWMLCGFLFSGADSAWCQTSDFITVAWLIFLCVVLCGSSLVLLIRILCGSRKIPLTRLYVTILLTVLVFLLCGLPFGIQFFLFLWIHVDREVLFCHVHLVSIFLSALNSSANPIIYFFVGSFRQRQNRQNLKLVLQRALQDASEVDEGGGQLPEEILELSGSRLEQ
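Test system: HEK293 cells stably expressing human MrgX1 receptor; Input: fifteen thousand cells per well; Dosing: compound delivered in addition one of three; Schedule: overnight seeding, then 1 h dark dye loading; Technique: Fluo-4 NW calcium fluorescence; Measure: B-scored fluorescence response ratio; Controls: positive and negative controls per plate.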
RGS4 act = RGS4 potentiation or activation; HEK293 M3R/inducible RGS4, carbachol calcium flux Fluo4; stronger effect = lower value; B-score at 10 µM; hit rate 0.92% among 310,000; AID 463111;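 active = B-score of the integrated calcium signal more than 4 SD below the library mean, with starting fluorescence not abnormally high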;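 note: negative B-score means reduced calcium response which marks RGS4 activation or potentiation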
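Assay system: HEK293 FlpIn-TREx cells, stable M3R, doxycycline-inducible RGS4 / Probe or stimulus: carbachol, ECmax concentration / Times: overnight RGS4 induction, 30 min dye load 37 °C, 20 min compound RT / Signal: kinetic calcium fluorescence imaging with Fluo4-AM dye, 2 µM / Measure: Agonist-evoked peak-minus-minimum fluorescence over baseline, integrated ratio, B score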
MrgX1 allo act = human MrgX1 positive allosteric modulation, primary screen; MrgX1-HEK293, Fluo-4 calcium flux, FDSS; stronger effect = higher value; Q96LB2; B-score at 10 µM; hit rate 0.63% among 310,000;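 active = plate-corrected calcium response at least 3 library SD above typical, normal starting fluorescence, not activating the receptor alone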;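 note: compound read alongside a low EC10 to EC30 dose of BAM8-22 agonist; peak minus trough fluorescence over baseline measured at the second addition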
MrgX1 antag = blocks BAM8-22 activation of human MrgX1 receptor; Q96LB2; MRGX1-HEK293 calcium flux, Fluo-4, BAM8-22 antagonism; stronger effect = lower value; B-score at 10 µM; hit rate 1.3% among 310,000;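 active = calcium-response B-score plate-corrected more than 3 library SD below zero, starting fluorescence within 5 deviations, no agonist response on first addition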;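 note: peak minus trough fluorescence over baseline after final BAM8-22 challenge near maximal dose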
RGS4 inh = inhibitors of human RGS4; HEK293 M3R/RGS4 inducible, Fluo-4 calcium flux; stronger effect = higher value; triggered by carbachol at its EC20; B-score at 10 µM; hit rate 0.45% among 310,000; AID 463165;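 active = B-score, a plate-corrected calcium signal, over three deviations above library mean, with baseline fluorescence within five deviations of library mean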;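 note: RGS4 expression induced by doxycycline in cells with stable M3 receptor; B-score is computed from the integrated fluorescence ratio over baseline after carbachol; higher B-score means a larger calcium signal and so more RGS4 inhibition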
Target sequence (P49798 whole entry, looked up): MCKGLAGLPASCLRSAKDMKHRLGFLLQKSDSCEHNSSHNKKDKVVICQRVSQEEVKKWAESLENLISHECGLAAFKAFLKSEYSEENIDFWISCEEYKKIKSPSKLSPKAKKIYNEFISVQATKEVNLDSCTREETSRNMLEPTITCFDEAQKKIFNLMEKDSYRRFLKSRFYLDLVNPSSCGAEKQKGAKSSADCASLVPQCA
RGS4 activ val = RGS4 activation, validation assay | shares compounds with RGS4 act | HEK293 M3R/RGS4 inducible, carbachol calcium flux Fluo4 | hit rate 89% among 1,100 | AID 602282 | inhibition, % at 10 µM;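 active = inhibition above 3 SD of the buffer control wells, cut at about 41% in these data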;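 note: signal is the integrated peak-minus-minimum Fluo4 fluorescence over baseline ratio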
RGS4 act ctr = counter-screen for RGS4 activators: effect in non-induced cells | shares compounds with RGS4 act | inhibition, % at 10 µM | hit rate 82% among 1,100 | HEK293 M3R non-induced RGS4, Fluo4 calcium flux; after carbachol challenge at its EC90 | AID 602283;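 active = inhibition exceeding 3 SD of buffer-only control wells, cut at about 26% in these data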;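 note: percent drop in integrated peak-minus-baseline over baseline Fluo4 ratio after carbachol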
The depositor's hits bear a star.

Results for CCOC(=O)c1ccc(NC(=S)N2CCSC2c2ccc(Br)cc2)cc1 (stereo not given) ?
MrgX1 agonist: inactive; RGS4 act: -8.1*; MrgX1 allo act: inactive; MrgX1 antag: inactive; RGS4 inh: inactive; RGS4 activ val: 92*; RGS4 act ctr: 91*

How did Cc1nccn1CC(O)Cn1c2ccccc2c2ccccc21 (stereo not given) do in these assays?
MrgX1 agonist: inactive; RGS4 act: -7.7*; MrgX1 allo act: inactive; MrgX1 antag: inactive; RGS4 inh: inactive; RGS4 activ val: 86*; RGS4 act ctr: 29*

How did CC(C)(O)C#Cc1ccc(CN2CCN(C3CCCCC3)C(CCO)C2)s1 (stereo not given) do in these assays?
MrgX1 agonist: inactive; RGS4 act: -7.8*; MrgX1 allo act: inactive; MrgX1 antag: inactive; RGS4 inh: inactive; RGS4 activ val: 64*; RGS4 act ctr: 26*

How did CCCC(=O)Nc1nc(-c2ccc(OC)cc2)cs1 do in these assays?
MrgX1 agonist: inactive; RGS4 act: inactive; MrgX1 allo act: inactive; MrgX1 antag: inactive; RGS4 inh: inactive

What do the screens show for `COc1ccccc1CCNC(=O)C(=O)NCC1CCCN1S(=O)(=O)c1ccccc1` (stereo not given)?
MrgX1 agonist: inactive; RGS4 act: -11*; MrgX1 allo act: inactive; MrgX1 antag: -4.5*; RGS4 inh: inactive; RGS4 activ val: 80*; RGS4 act ctr: 84*

How did COc1ccc(-c2nnc3n2N=C(C)CS3)cc1OC do in these assays?
MrgX1 agonist: inactive; RGS4 act: inactive; MrgX1 allo act: inactive; MrgX1 antag: inactive; RGS4 inh: inactive

Results for CCn1c(/C=C/c2cc[n+](C)cc2)nc2ccccc21 ?
MrgX1 agonist: inactive; RGS4 act: inactive; MrgX1 allo act: inactive; MrgX1 antag: -5.9*; RGS4 inh: inactive

How did Cc1ccccc1NC(=O)c1ccco1 do in these assays?
MrgX1 agonist: inactive; RGS4 act: inactive; MrgX1 allo act: inactive; MrgX1 antag: inactive; RGS4 inh: inactive

How did CN(C)CCOC(C1CCCCC1)C1CCCCC1 do in these assays?
MrgX1 agonist: inactive; RGS4 act: -9.1*; MrgX1 allo act: inactive; MrgX1 antag: inactive; RGS4 inh: inactive; RGS4 activ val: 90*; RGS4 act ctr: 68*

Results for C/C(O)=c1/ccc2cccc3nc(C)nc1c23 ?
MrgX1 agonist: inactive; RGS4 act: -8.3*; MrgX1 allo act: inactive; MrgX1 antag: inactive; RGS4 inh: inactive; RGS4 activ val: 74*; RGS4 act ctr: 69*

How did Cc1ccccc1-c1noc(C(C)NC(=O)c2ccco2)n1 (stereo not given) do in these assays?
MrgX1 agonist: inactive; RGS4 act: inactive; MrgX1 allo act: inactive; MrgX1 antag: inactive; RGS4 inh: inactive

Results for CCOC(=O)C1(CCOc2ccccc2)CCN(Cc2cccn2-c2ncccn2)CC1 ?
MrgX1 agonist: inactive; RGS4 act: -8.1*; MrgX1 allo act: inactive; MrgX1 antag: inactive; RGS4 inh: inactive; RGS4 activ val: 54*; RGS4 act ctr: 84*

What do the screens show for `N=C1S/C(=C\c2ccco2)C(=O)N1c1ccc2c(c1)OCO2`?
MrgX1 agonist: inactive; RGS4 act: inactive; MrgX1 allo act: inactive; MrgX1 antag: inactive; RGS4 inh: inactive

What do the screens show for `Cc1ccc(NC(=O)c2cc(C(C)(C)C)nn2Cc2ccccc2)cc1`?
MrgX1 agonist: inactive; RGS4 act: -7.6*; MrgX1 allo act: inactive; MrgX1 antag: inactive; RGS4 inh: inactive; RGS4 activ val: 95*; RGS4 act ctr: 82*

What do the screens show for `CC1C/C(=N\NC(=O)c2ccc(NS(=O)(=O)c3ccc(Br)cc3)cc2)CC(C)(C)C1` (stereo not given)?
MrgX1 agonist: inactive; RGS4 act: inactive; MrgX1 allo act: inactive; MrgX1 antag: inactive; RGS4 inh: inactive

What do the screens show for `COc1ccccc1/C=C(/NC(=O)c1ccc(Cl)cc1Cl)C(=O)O`?
MrgX1 agonist: inactive; RGS4 act: inactive; MrgX1 allo act: inactive; MrgX1 antag: inactive; RGS4 inh: inactive

How did COc1ccc(-c2nc(CN3CCC(C(=O)N4CCOCC4)CC3)c(C)o2)cc1C do in these assays?
MrgX1 agonist: inactive; RGS4 act: inactive; MrgX1 allo act: inactive; MrgX1 antag: inactive; RGS4 inh: inactive

What do the screens show for `O=C(Nc1ccc(Cl)c(S(=O)(=O)N2CCOCC2)c1)c1ccc(OCC2CCCO2)cc1` (stereo not given)?
MrgX1 agonist: inactive; RGS4 act: -11*; MrgX1 allo act: inactive; MrgX1 antag: -11*; RGS4 inh: inactive; RGS4 activ val: 94*; RGS4 act ctr: 79*

How did CCOC(=O)C1(Cc2cccc(Cl)c2)CCCN(C(=O)C(C)(C)C)C1 (stereo not given) do in these assays?
MrgX1 agonist: inactive; RGS4 act: inactive; MrgX1 allo act: inactive; MrgX1 antag: inactive; RGS4 inh: inactive

Results for COC(=O)c1ccc(CN2CCC(Oc3ccc(C(=O)N4CCCCC4)cc3)CC2)cc1 ?
MrgX1 agonist: inactive; RGS4 act: -9.9*; MrgX1 allo act: inactive; MrgX1 antag: inactive; RGS4 inh: inactive; RGS4 activ val: 92*; RGS4 act ctr: 80*

Results for CC(C)C(O)(CC#CCN1CCCC1)c1ccccc1 (stereo not given) ?
MrgX1 agonist: inactive; RGS4 act: -9.2*; MrgX1 allo act: inactive; MrgX1 antag: inactive; RGS4 inh: inactive; RGS4 activ val: 92*; RGS4 act ctr: 44*

Results for CN1C(=O)C(C)(C)c2cc(S(=O)(=O)N3CCC(C(=O)NCc4ccccc4Cl)CC3)ccc21 ?
MrgX1 agonist: inactive; RGS4 act: inactive; MrgX1 allo act: inactive; MrgX1 antag: inactive; RGS4 inh: inactive

What do the screens show for `O=C(C1=C(O)C(=O)N(c2ncccn2)C1c1cccc(Cl)c1)c1ccco1` (stereo not given)?
MrgX1 agonist: inactive; RGS4 act: inactive; MrgX1 allo act: inactive; MrgX1 antag: inactive; RGS4 inh: inactive

How did O=[N+]([O-])c1ccc(N/N=C/c2ccc[nH]2)cc1 do in these assays?
MrgX1 agonist: 27*; MrgX1 allo act: inactive; MrgX1 antag: inactive

Results for CCOc1cc2sc(N3CCC(C(=O)NCCCN4CCCC4=O)CC3)nc2cc1Br ?
MrgX1 agonist: inactive; RGS4 act: -9.4*; MrgX1 allo act: inactive; MrgX1 antag: inactive; RGS4 inh: inactive; RGS4 activ val: 48*; RGS4 act ctr: 84*

Results for COc1ccccc1NS(=O)(=O)c1cc(C(=O)NCC(c2ccco2)N(C)C)ccc1C (stereo not given) ?
MrgX1 agonist: inactive; RGS4 act: inactive; MrgX1 allo act: inactive; MrgX1 antag: inactive; RGS4 inh: inactive
